Compound activity as filed in PubChem BioAssay.
OX1R antag-1: antagonists of human orexin 1 receptor | O43613 | CHO/OX1R cells, Fluo-8 calcium fluorescence, orexin A | inhibition, % at 5 µM | 0.43% of 330,000 active | AID 434989;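 active = inhibition above its plate's threshold, mean inhibition of all tested compounds on the plate plus 3 SD, cut at about 37% in these data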;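 note: 0% = orexin A challenge wells and 100% = SB-334867-A antagonist wells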
Target sequence (O43613 whole entry, looked up): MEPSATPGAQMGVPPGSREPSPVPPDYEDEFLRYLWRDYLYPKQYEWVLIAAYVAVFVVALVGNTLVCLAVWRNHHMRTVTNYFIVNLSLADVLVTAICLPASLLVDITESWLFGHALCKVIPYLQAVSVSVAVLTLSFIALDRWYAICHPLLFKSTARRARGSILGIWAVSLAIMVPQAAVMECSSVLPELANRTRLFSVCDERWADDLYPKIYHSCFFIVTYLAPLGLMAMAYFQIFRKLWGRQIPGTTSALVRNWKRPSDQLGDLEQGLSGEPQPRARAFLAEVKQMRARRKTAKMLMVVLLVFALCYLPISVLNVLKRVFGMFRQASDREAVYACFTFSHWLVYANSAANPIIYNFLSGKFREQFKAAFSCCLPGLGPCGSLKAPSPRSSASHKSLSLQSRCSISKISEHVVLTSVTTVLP
TAAR1 antagonist: human TAAR1 antagonism | Q96RJ0 | CHO RD-HGA16 TAAR1, Fluo-8 calcium fluorescence, antagonist | inhibition, % at 3 µM | 1.5% of 360,000 active | AID 624466;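 active = inhibition above a per-plate cutoff, the mean inhibition of test compounds on that plate plus 3 SD, cut at about 49% in these data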;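 note: 0% = DMSO plus EC80 beta-PEA response and 100% = DMSO alone without agonist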
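System: RD-HGA16 CHO cells with stable hTAAR1 and Gα16 | Probe or stimulus: EC80 β-phenethylamine stimulus | Dosing: 3 µM, single point | Times: Dye loading 75 min at 37 °C, then 30 min room temperature | Measured by: Fluo-8 calcium-sensitive fluorescence | Read-out basis: % inhibition of agonist calcium response | Replicates: n of 1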
CHO parental Ca: counter-screen for OX1R antagonists: effect in parental CHO cells; AID 463079; inhibition, % at 5.6 µM; 0.63% of 330,000 active; parental CHO-K1, ATP-induced calcium, Fluo-8 fluorescence;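 active = inhibition above that plate's mean sample inhibition plus 3 SD, cut at about 26% in these data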;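 note: 0% = ATP-challenged DMSO wells and 100% = DMSO wells without ATP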
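Test system: untransfected parental CHO cell line; also added: ATP stimulus; dosing: 5.6 µM, single dose; signal: calcium-sensitive Fluo-8 fluorescence; measure: percent inhibition of ATP-evoked calcium rise, normalized to controls; benchmarks: low control ATP plus DMSO, high control DMSO only; replication: one well per compound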
GPR7 antag: human neuropeptides B/W receptor 1 antagonism. P48145. GPR7-expressing cells, fluorescence antagonist assay. inhibition, % at 4.4 µM. 1.1% of 290,000 active; in the data active = inhibition above about 16%, passing the limit was not always enough;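 note: cells stimulated with the agonist NPW; 0% = agonist with vehicle and 100% = vehicle without agonist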
Target sequence (P48145 whole entry, looked up): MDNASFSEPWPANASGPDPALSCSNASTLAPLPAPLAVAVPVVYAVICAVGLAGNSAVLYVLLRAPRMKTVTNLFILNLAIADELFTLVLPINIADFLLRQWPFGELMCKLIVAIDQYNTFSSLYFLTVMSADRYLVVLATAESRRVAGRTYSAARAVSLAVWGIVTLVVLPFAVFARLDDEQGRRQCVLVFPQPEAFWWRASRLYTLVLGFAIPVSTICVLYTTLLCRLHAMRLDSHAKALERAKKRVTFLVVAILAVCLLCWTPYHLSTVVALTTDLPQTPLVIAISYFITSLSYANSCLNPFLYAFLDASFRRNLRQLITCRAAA
TAAR1 agonist: agonists of human TAAR1 | Q96RJ0 | activation, % at 3 µM | 0.99% of 360,000 active | CHO RD-HGA16 TAAR1, Fluo-8 calcium fluorescence; vehicle wells 0%, saturating PEA agonist 100%;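 active = activation above the mean activation of all test compounds in the run plus 3 SD, cut at about 38% in these data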
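Assay system – CHO-derived RD-HGA16 cells with stable Gα16 and human TAAR1 · Compound dosing – one-point dosing at 3 µM (nominal) · Incubation – 17-24 h seeding, 75 min 37 °C dye, 30 min RT · Measured by – kinetic Fluo-8 calcium fluorescence · Control set – DMSO vehicle as 0%, PEA at EC100 as 100% · Repeats – single well for each compound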
OX1R antag-2: blocks the human orexin 1 receptor; AID 485270; inhibition, % at 6.6 µM; 1.8% of 330,000 active; OX1R-expressing cells, FRET antagonist read-out; in the data active = inhibition mostly above about 38%, no sharp cut-off; inactive = mostly below about 40%;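 note: 0% = agonist challenge alone and 100% = reference antagonist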
TAAR1 nonsel count: nonselective antagonist in TAAR1 antagonist counter-screen; shares compounds with TAAR1 antagonist; counterscreen cell line, calcium fluorescence, antagonist mode; inhibition, % at 3 µM; 77% of 2,400 active; AID 651780; in the data active = inhibition above about 22%;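 note: CHO-Ga16 host cells stimulated with ATP at an EC80 level; 0% = agonist EC80 plus vehicle and 100% = vehicle without agonist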
TAAR1 ant conf: human TAAR1 antagonism, confirmed; shares compounds with TAAR1 antagonist; TAAR1-expressing cells, fluorescence antagonist read-out; inhibition, % at 3 µM; 40% of 2,400 active; AID 651785; in the data active = inhibition above about 49%;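 note: CHO-Ga16 host cells challenged with agonist PEA near its EC80; 0% = agonist at EC80 plus vehicle and 100% = vehicle with no agonist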
Ga16 ag counter: counter-screen for TAAR1 antagonists: nonselective Ga16 agonists; shares compounds with TAAR1 antagonist; Ga16-expressing cells, calcium fluorescence, agonist counterscreen; AID 651953; activation, % at 3 µM; 18% of 2,400 active; in the data active = activation above about 12%;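 note: 0% = vehicle wells and 100% = saturating stimulus response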
TAAR1 ag counter: counter-screen for human TAAR1 antagonists: TAAR1 agonists | hTAAR1 cell line, fluorescence activation, agonist mode | 2% of 2,400 active | shares compounds with TAAR1 antagonist | activation, % at 3 µM; in the data active = activation above about 37%;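 note: CHO cells stably expressing TAAR1 with calcium dye readout; 0% = DMSO vehicle and 100% = full agonist response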
Starred values were filed as active, the others as inactive; . = no result shown. A selection: hits, their analogues and other compounds. The true share with any hit is near 4.5%.

SMILES	OX1R antag-1	TAAR1 antagonist	CHO parental Ca	GPR7 antag	TAAR1 agonist	OX1R antag-2	TAAR1 nonsel count	TAAR1 ant conf	Ga16 ag counter	TAAR1 ag counter
O=C(c1ccc(S(=O)(=O)Cc2ccccc2Cl)c([N+](=O)[O-])c1)N1CCN(c2ccccn2)CC1	-12	69*	-25	8	17	55	38*	53*	15*	14
COc1cc(CN2CCCCCC2)cc([N+](=O)[O-])c1O	0	-5	-1	-16	0	16	.	.	.	.
COc1ccc(-c2cc([N+](=O)[O-])ccc2OCC(=O)N(C)CC(=O)Nc2ccc(C)cc2)cc1	.	10	.	.	0	.	.	.	.	.
COCCN(C(=O)Cc1cccs1)C(C(=O)NCc1ccc(OC)cc1)c1ccc(C(C)C)cc1 (stereo not drawn)	20	64*	14	0	15	11	29*	54*	10	13
COc1ccc(S(=O)(=O)N2CCc3cc4c(cc3C2C)OCCCO4)cc1 (stereo not drawn)	-1	-19	12	18	0	28	.	.	.	.
COc1cc(-c2cc(C(=O)OCC(=O)NC3CC3)c3ccccc3n2)cc(OC)c1OC	-12	68*	-22	.	13	18	27*	41	8	10
Nc1c(C(=O)NCC2CCCO2)sc2nc3c(c(-c4ccco4)c12)CC/C3=C\c1ccco1 (stereo not drawn)	.	53*	.	7	16	.	-2	0	3	2
O=C(CCCCCN1C(=O)[C@@H]2Cc3ccccc3CN2C1=O)Nc1cccc(F)c1	-33	67*	-10	2	8	12	42*	60*	13*	10
O=C(c1cc(-c2cccnc2)nc2ccc(Br)cc12)N1CCN(c2ncccn2)CC1	-30	51*	-27	-18	20	20	34*	57*	10	12
CC(NC(=O)c1ccc(Cl)cc1Cl)C(c1ccccc1)N1CCOCC1 (stereo not drawn)	-7	-3	-6	-3	5	14	.	.	.	.
Cc1cccc(NC(=O)CNC(=O)CN2C(=O)NC3(CCCCC3C)C2=O)c1C (stereo not drawn)	-18	-3	-7	.	2	20	.	.	.	.
COCCN1CCCc2nc(-c3ccc(Br)cc3)ccc21	.	-17	.	.	-1	.	.	.	.	.
CCOC(=O)N1CCN(C(=O)C[C@H]2C[C@@]3(C(=O)OC)C(=C[C@H](COCc4ccccc4)O[C@@H]3C)N(CCC3=CCCCC3)C2=O)CC1	.	-16	.	.	-3	.	.	.	.	.
Cc1ccc(C)c(N2CCN(C(=O)CCc3nc(-c4ccccc4Cl)no3)CC2)c1	-15	59*	-23	.	3	23	26*	35	5	4
O=C(CCc1ccccc1)c1c(O)cc(O)cc1O	2	68*	4	.	3	16	25*	30	4	1
Cc1cccc(/C=C2\Sc3ccc(C(=O)N4CCC(C(N)=O)CC4)cc3N(C)C2=O)c1	2	60*	-5	9	7	3	18	26	6	6
Nc1nonc1-n1nnc(C(=O)N/N=C/c2ccncc2)c1CSc1ccc(Cl)cc1	-7	-17	-18	-5	7	17	.	.	.	.
CCCCN(C(=O)CSc1nnc(-c2ccco2)o1)c1c(N)n(Cc2ccccc2)c(=O)[nH]c1=O	-20	-12	-9	-5	0	26	.	.	.	.
CN(CC(=O)Nc1cccc(F)c1)CC(=O)Nc1cccc(S(=O)(=O)N2CCCCCC2)c1	-20	61*	-8	0	20	0	21	44	12*	15
COc1cc(C)c(C(=O)Oc2cc(C)c(C(=O)O)c(O)c2C)c(O)c1C	-12	80*	-4	.	-3	10	48*	53*	0	-3
CC1CCN(c2nc(-c3cccnc3)nc3scc(-c4ccccc4)c23)CC1	-29	-2	-25	0	2	21	.	.	.	.
Cc1ccccc1C(=O)N1CCN(c2ccccn2)CC1	-8	-8	-8	-8	6	14	.	.	.	.
O=C(NCc1ccccc1Cl)c1ccc(Br)o1	-16	104*	-8	3	-3	27	1	-7	-1	1
Cc1ccccc1C(=O)N(C)[C@H]1C[C@H]2c3[nH]c4c(-c5ccccc5)cccc4c3CCN2C(=O)[C@H]1[C@H](C)O	.	-2	.	.	6	.	.	.	.	.
Cc1ccc(N2C(=O)N(CC(=O)Nc3cc(Cl)ccc3C)C(=O)C2C)cc1 (stereo not drawn)	-13	19	-18	.	15	8	.	.	.	.
SMILES	OX1R antag-1	TAAR1 antagonist	CHO parental Ca	GPR7 antag	TAAR1 agonist	OX1R antag-2	TAAR1 nonsel count	TAAR1 ant conf	Ga16 ag counter	TAAR1 ag counter
O=[N+]([O-])c1ccc(-c2c(-c3ccccc3)ncc3ccc(F)cc23)cc1	-1	74*	-25	.	0	15	19	66*	-1	-2
O=C1OC(c2ccc(O)cc2)(c2ccccc2O)c2ccccc21 (stereo not drawn)	.	-14	.	.	1	.	.	.	.	.
CCOc1ccccc1C(C(=O)NC1CCCCC1)N(C(=O)c1csnn1)C1CC1 (stereo not drawn)	-27	3	-14	-5	-4	10	.	.	.	.
COc1ccc(/C=N/NC(=O)c2cc3c(ccc4ccccc43)o2)c(OC)c1	.	63*	.	5	1	.	22*	44	4	2
Cc1ccccc1Br	.	-9	.	.	1	.	.	.	.	.
CCOC(=O)N1CCN(C(=O)C2CCC(=O)N(Cc3ccccc3OC)C2)CC1 (stereo not drawn)	.	-5	.	.	0	.	.	.	.	.
COc1ccc(C(=O)NCCc2nnc3ccc(SCC(=O)N4CCCC4)nn23)cc1	8	-21	-13	-8	1	22	.	.	.	.
CCCCc1c(-c2ccc(F)cc2F)ncn1CCc1ccccc1OC	.	38	.	.	6	.	.	.	.	.
O=C1OC(c2ccccc2)(c2cc(Br)ccc2O)c2ccccc21 (stereo not drawn)	.	63*	.	.	8	.	28*	46	6	21
